{
  "source": "ChEMBL document CHEMBL1811786",
  "about": "“Identification of MK-5710 ((8aS)-8a-methyl-1,3-dioxo-2-[(1S,2R)-2-phenylcyclo- propyl]-N-(1-phenyl-1H-pyrazol-5-yl)hexahydro-imidazo[1,5-a]pyrazine-7(1H)-carboxamide), a potent smoothened antagonist for use in Hedgehog pathway dependent malignancies, part 2” (Bioorg Med Chem Lett, 2011)",
  "key": {"[1]": {"assay": "Inhibition of Voltage-gated sodium channel at 30 uM"}, "[2]": {"molecular_target": "Cytochrome P450 2C9 (Homo sapiens, UniProt P11712)", "sequence (P11712 whole entry)": "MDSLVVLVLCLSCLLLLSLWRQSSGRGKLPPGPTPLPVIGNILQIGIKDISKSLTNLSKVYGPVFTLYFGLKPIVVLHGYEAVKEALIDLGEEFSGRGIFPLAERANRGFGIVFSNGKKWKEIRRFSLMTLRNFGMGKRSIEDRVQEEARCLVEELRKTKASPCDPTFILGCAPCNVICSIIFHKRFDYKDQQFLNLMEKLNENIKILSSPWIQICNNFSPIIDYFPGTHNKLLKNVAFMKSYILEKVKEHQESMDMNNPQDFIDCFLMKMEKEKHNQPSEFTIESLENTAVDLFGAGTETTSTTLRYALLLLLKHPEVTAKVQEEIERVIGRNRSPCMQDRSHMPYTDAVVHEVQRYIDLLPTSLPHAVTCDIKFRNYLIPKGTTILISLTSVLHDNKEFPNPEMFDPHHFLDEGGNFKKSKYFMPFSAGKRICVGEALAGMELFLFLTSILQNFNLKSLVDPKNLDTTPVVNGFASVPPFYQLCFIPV", "assay": "Inhibition of CYP2C9", "format": "ADME"}, "[3]": {"assay": "Half life in rat", "format": "ADME, organism-based", "conditions": "in vivo"}, "[4]": {"organism": "Rattus norvegicus", "assay": "Clearance in rat", "format": "ADME, organism-based", "conditions": "in vivo"}, "[5]": {"molecular_target": "Cytochrome P450 2D6 (Homo sapiens, UniProt P10635)", "sequence (P10635 whole entry)": "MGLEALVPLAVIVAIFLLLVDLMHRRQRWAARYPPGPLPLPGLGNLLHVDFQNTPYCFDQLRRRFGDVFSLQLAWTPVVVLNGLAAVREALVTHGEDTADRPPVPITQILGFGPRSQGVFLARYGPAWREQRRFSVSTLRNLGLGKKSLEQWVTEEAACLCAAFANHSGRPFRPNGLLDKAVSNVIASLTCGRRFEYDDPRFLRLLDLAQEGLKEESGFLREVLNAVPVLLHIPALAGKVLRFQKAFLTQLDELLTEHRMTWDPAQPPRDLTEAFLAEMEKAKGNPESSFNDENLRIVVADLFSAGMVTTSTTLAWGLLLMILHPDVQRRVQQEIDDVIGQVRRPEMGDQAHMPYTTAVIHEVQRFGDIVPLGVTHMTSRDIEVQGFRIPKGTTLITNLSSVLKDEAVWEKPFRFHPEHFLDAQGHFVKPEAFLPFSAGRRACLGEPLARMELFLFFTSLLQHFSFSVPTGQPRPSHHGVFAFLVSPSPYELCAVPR", "assay": "Inhibition of CYP2D6", "format": "ADME"}, "[6]": {"assay": "Half life in dog", "format": "ADME, organism-based, Canis lupus familiaris", "conditions": "in vivo"}, "[7]": {"assay": "Cmax in iv dosed dog", "format": "ADME, organism-based, Canis lupus familiaris", "parameters": "route intravenous", "conditions": "in vivo"}, "[8]": {"molecular_target": "T1, Protein smoothened (Homo sapiens, UniProt Q99835)", "T1 sequence (Q99835 whole entry)": "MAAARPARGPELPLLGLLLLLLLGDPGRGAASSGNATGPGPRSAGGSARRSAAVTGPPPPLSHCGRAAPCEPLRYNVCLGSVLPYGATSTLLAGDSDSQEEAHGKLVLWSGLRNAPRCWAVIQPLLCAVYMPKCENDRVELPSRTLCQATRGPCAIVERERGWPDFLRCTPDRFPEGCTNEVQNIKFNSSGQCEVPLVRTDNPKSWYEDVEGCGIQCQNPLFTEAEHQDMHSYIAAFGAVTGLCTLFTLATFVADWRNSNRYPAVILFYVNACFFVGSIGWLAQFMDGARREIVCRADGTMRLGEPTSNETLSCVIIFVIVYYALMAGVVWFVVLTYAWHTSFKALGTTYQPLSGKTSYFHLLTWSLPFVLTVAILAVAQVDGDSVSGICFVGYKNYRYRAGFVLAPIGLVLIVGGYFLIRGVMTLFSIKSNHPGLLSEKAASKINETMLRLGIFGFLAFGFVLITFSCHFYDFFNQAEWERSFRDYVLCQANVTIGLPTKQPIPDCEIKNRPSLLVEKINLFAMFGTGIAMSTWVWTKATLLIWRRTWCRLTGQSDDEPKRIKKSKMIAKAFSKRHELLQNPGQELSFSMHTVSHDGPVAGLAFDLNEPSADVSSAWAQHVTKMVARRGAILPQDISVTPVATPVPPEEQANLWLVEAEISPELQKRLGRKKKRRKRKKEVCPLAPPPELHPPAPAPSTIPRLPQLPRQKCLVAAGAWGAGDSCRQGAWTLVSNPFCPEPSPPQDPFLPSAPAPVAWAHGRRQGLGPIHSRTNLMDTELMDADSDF", "assay": "Displacement of BODIPY-cyclopamine from human Smo expressed in HEK293 cells in presence of 2% fetal calf serum", "format": "cell-based", "summary_of_the_method": "(§1)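 Competition binding: displacement of fluorescently labeled bodipy-cyclopamine from recombinant human Smo expressed in HEK-293 cells. Run in 2% fetal calf serum and, separately, in 20% normal human serum. IC50 values are means of at least five experiments.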"}, "[9]": {"system": "Mus musculus", "assay": "Toxicity in mouse medulloblastoma allograft model assessed as adverse effects at 40 mg/kg, po bid for 3 weeks", "format": "organism-based", "parameters": "dose 40 mg/kg, route oral", "conditions": "in vivo, 504 h", "summary_of_the_method": "(§2)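 Primary mouse medulloblastoma allograft, subcutaneous. Mice randomized when tumors averaged 400 mm³. Oral dosing for 3 weeks, bid at 40, 80, 120 or 160 mg/kg, or 80 mg/kg qd. Compound given as a suspension in 0.24% SDS/0.5% Methocel, with a BID vehicle control. Tumor volume tracked over days; body weight, physical signs and mortality monitored.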"}, "[10]": {"assay": "Oral bioavailability in dog", "format": "ADME, organism-based, Canis lupus familiaris", "conditions": "in vivo"}, "[11]": {"molecular_target": "hERG (KCNH2) (Homo sapiens, UniProt Q12809)", "sequence (Q12809 whole entry)": "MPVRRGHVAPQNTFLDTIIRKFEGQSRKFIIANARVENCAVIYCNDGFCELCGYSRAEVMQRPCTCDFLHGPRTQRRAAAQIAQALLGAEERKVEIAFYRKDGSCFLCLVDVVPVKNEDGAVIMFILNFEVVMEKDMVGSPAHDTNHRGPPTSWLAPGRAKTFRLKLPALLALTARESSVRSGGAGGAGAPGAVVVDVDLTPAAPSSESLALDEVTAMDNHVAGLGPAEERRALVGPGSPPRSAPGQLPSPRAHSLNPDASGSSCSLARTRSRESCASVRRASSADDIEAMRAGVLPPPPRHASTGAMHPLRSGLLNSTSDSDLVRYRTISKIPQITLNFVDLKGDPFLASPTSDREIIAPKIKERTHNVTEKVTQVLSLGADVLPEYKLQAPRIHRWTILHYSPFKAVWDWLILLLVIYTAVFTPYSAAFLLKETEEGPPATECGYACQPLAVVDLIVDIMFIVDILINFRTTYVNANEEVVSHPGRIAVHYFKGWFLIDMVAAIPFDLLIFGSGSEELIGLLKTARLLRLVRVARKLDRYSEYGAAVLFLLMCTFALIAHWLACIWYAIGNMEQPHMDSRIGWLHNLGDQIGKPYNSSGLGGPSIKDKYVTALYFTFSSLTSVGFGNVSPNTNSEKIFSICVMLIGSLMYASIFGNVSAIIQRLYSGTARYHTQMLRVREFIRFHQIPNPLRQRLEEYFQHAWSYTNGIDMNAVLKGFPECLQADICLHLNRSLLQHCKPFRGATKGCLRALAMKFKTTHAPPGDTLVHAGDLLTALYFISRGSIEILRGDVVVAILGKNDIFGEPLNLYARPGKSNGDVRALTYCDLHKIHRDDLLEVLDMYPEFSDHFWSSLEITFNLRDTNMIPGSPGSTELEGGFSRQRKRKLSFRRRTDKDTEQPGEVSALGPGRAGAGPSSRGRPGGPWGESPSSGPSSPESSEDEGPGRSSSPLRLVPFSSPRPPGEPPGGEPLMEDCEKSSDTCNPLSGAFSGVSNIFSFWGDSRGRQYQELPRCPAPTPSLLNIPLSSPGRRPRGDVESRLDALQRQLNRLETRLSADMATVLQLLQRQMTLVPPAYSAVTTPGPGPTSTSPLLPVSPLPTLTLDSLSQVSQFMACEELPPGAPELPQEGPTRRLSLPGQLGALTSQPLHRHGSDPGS", "assay": "Inhibition of human ERG at 30 uM"}, "[12]": {"system": "Mus musculus", "assay": "Inhibition of Shh pathway in mouse medulloblastoma allograft model assessed as reduction in tumor Gli-1 mRNA expression at 80 mg/kg, po administered as single dose measured after 4 hrs", "format": "functional", "summary_of_the_method": "(§3)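 Tumor-bearing medulloblastoma mice given a single oral 80 mg/kg dose. Tumor biopsies taken at timepoints up to 24 h; Hh-pathway inhibition measured as reduction of Gli-1 mRNA.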"}, "[13]": {"system": "Mus musculus", "assay": "Inhibition of Shh pathway in mouse medulloblastoma allograft model assessed as reduction in tumor Gli-1 mRNA expression at 80 mg/kg, po administered as single dose measured after 8 hrs", "format": "functional", "summary_of_the_method": "as §3"}, "[14]": {"assay": "Oral bioavailability in rat", "format": "ADME, organism-based", "conditions": "in vivo"}, "[15]": {"system": "Canis familiaris", "assay": "Toxicity in iv dosed vagotomized dog assessed as change in hemodynamic parameters", "format": "organism-based, Canis lupus familiaris", "conditions": "in vivo"}, "[16]": {"molecular_target": "Cytochrome P450 3A4 (Homo sapiens, UniProt P08684)", "sequence (P08684 whole entry)": "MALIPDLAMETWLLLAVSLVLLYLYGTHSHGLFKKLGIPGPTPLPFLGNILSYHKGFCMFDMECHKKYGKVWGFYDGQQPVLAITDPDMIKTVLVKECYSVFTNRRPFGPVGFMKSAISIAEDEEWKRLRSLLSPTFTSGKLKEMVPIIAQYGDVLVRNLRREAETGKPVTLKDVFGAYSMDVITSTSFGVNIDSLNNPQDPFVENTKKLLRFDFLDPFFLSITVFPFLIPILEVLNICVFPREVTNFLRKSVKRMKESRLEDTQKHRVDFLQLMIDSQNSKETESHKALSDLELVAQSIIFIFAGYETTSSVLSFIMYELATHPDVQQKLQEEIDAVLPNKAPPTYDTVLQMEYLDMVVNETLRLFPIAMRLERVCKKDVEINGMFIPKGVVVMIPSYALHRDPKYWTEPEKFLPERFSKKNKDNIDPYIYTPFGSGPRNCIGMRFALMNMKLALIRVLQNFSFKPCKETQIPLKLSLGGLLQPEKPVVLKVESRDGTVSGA", "assay": "Inhibition of CYP3A4", "format": "ADME"}, "[17]": {"organism": "Canis familiaris", "assay": "Clearance in dog", "format": "ADME, organism-based, Canis lupus familiaris", "conditions": "in vivo"}, "[18]": {"system": "Mus musculus", "assay": "Inhibition of Shh pathway in mouse medulloblastoma allograft model assessed as reduction in tumor Gli-1 mRNA expression at 80 mg/kg, po administered as single dose", "format": "functional, organism-based", "parameters": "dose 80 mg/kg", "conditions": "TDE = time-dependent effect", "summary_of_the_method": "as §3"}, "[19]": {"system": "Mus musculus", "assay": "Inhibition of Shh pathway in mouse medulloblastoma allograft model assessed as reduction in tumor Gli-1 mRNA expression at 80 mg/kg, po administered as single dose measured after 6 hrs", "format": "functional", "summary_of_the_method": "as §3"}, "[20]": {"molecular_target": "T1, Protein smoothened", "assay": "Displacement of BODIPY-cyclopamine from human Smo expressed in HEK293 cells in presence of 20% normal human serum", "format": "cell-based", "summary_of_the_method": "as §1"}, "[21]": {"system": "Mus musculus", "assay": "Toxicity in mouse medulloblastoma allograft model assessed as adverse effects at 80 mg/kg, po bid for 3 weeks", "format": "organism-based", "parameters": "dose 80 mg/kg, route oral", "conditions": "in vivo, 504 h", "summary_of_the_method": "as §2"}, "[22]": {"system": "Mus musculus", "assay": "Toxicity in mouse medulloblastoma allograft model assessed as adverse effects at 80 mg/kg, po qd for 3 weeks", "format": "organism-based", "parameters": "dose 80 mg/kg, route oral", "conditions": "in vivo, 504 h", "summary_of_the_method": "as §2"}, "[23]": {"assay": "Volume of distribution at steady state in rat", "format": "ADME, organism-based", "conditions": "in vivo, read-out: Vdss"}, "[24]": {"system": "Mus musculus", "assay": "Toxicity in mouse medulloblastoma allograft model assessed as adverse effects at 120 mg/kg, po bid for 3 weeks", "format": "organism-based", "parameters": "dose 120 mg/kg, route oral", "conditions": "in vivo, 504 h", "summary_of_the_method": "as §2"}, "[25]": {"assay": "Volume of distribution at steady state in dog", "format": "ADME, organism-based, Canis lupus familiaris", "conditions": "in vivo, read-out: Vdss"}, "[26]": {"system": "Canis familiaris", "assay": "Toxicity in iv dosed vagotomized dog assessed as change in cardiovascular parameters", "format": "organism-based, Canis lupus familiaris, Heart", "conditions": "in vivo"}, "[27]": {"system": "Mus musculus", "assay": "Toxicity in mouse medulloblastoma allograft model assessed as adverse effects at 160 mg/kg, po bid for 3 weeks", "format": "organism-based", "parameters": "dose 160 mg/kg, route oral", "conditions": "in vivo, 504 h", "summary_of_the_method": "as §2"}},
  "data": [
    {"smiles": "C[C@@]12CN(C(=O)Nc3ccnn3-c3ccccc3)CCN1C(=O)N([C@H]1C[C@@H]1c1ccccc1)C2=O", "values": [
      {"measurement": "inhibition", "setting": "[1]", "value": 45, "unit": "%"},
      {"measurement": "IC50", "setting": "[2]", "value": "> 40000", "unit": "nM"},
      {"measurement": "half-life", "setting": "[3]", "value": 5.1, "unit": "h"},
      {"measurement": "clearance", "setting": "[4]", "value": 22, "unit": "mL/min/kg"},
      {"measurement": "IC50", "setting": "[5]", "value": "> 40000", "unit": "nM"},
      {"measurement": "half-life", "setting": "[6]", "value": 1.1, "unit": "h"},
      {"measurement": "Cmax", "setting": "[7]", "value": 16, "unit": "µM"},
      {"measurement": "IC50", "setting": "[8]", "value": 13, "unit": "nM"},
      {"measurement": "Activity", "setting": "[9]", "value": "Non-toxic"},
      {"measurement": "bioavailability", "setting": "[10]", "value": 52, "unit": "%"},
      {"measurement": "inhibition at 30 µM", "setting": "[11]", "value": 27, "unit": "%"},
      {"measurement": "inhibition in vivo at 80 mg/kg", "setting": "[12]", "value": 77, "unit": "%"},
      {"measurement": "inhibition in vivo at 80 mg/kg", "setting": "[13]", "value": "> 85", "unit": "%"},
      {"measurement": "bioavailability", "setting": "[14]", "value": 40, "unit": "%"},
      {"measurement": "Activity", "setting": "[15]", "value": "Non-toxic"},
      {"measurement": "IC50", "setting": "[16]", "value": "> 40000", "unit": "nM"},
      {"measurement": "clearance", "setting": "[17]", "value": 22, "unit": "mL/min/kg"},
      {"measurement": "inhibition", "setting": "[18]", "value": "tde"},
      {"measurement": "inhibition in vivo at 80 mg/kg", "setting": "[19]", "value": "> 85", "unit": "%"},
      {"measurement": "IC50", "setting": "[20]", "value": 22, "unit": "nM"},
      {"measurement": "Activity", "setting": "[21]", "value": "Non-toxic"},
      {"measurement": "Activity", "setting": "[22]", "value": "Non-toxic"},
      {"measurement": "Vd", "setting": "[23]", "value": 2.9, "unit": "L/kg"},
      {"measurement": "Activity", "setting": "[24]", "value": "Non-toxic"},
      {"measurement": "Vd", "setting": "[25]", "value": 2, "unit": "L/kg"},
      {"measurement": "Activity", "setting": "[26]", "value": "Non-toxic"},
      {"measurement": "Activity", "setting": "[27]", "value": "Non-toxic"}
    ]}
  ]
}
